# Source: ChEMBL document CHEMBL4376902, “CN128: A New Orally Active Hydroxypyridinone Iron Chelator” (J Med Chem, 2020)
# Calls of active or inactive are those of the source. The calls are words filed in the database; no cut-off is given here.
# Tests used:
# Cytochrome P450 3A4 = Cytochrome P450 3A4 (Homo sapiens, UniProt P08684); assay: Inhibition of CYP3A4 in human liver microsomes; assay type: ADME
# [1] = Toxicity in Sprague-Dawley rat assessed as induction of histopathological changes in thymus. at 25 to 116 mg/kg, po dosed daily for 4 weeks during chronic 4 week toxicity test; assay type: organism-based; details: in vivo, 672 h
# [2] = Toxicity in Sprague-Dawley rat assessed as induction of histopathological changes in bone marrow at 25 to 116 mg/kg, po dosed daily for 4 weeks and measured after additional 4 weeks period in absence of drug; assay type: organism-based; details: in vivo, 672 h
# [3] = Binding affinity to Zn2+ ion assessed as affinity constant by spectrophotometric titration method
# [4] = Drug metabolism in human liver microsomes assessed as glucuronidation incubated for 1 hr relative to deferiprone; assay type: ADME, Microsome
# Outline: (§1)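 Compound incubated 1 h with rat or human liver microsomes, n = 4, mean ± SD. Glucuronide formed given as percentage of total chelator added. Oxidative metabolism assessed separately.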
# Mus musculus [5] = assay: Toxicity in mouse assessed as reduction in neutrophils counts at 200 mg/kg, po dosed once daily for 2 months as 5 days per week schedule; details: in vivo, 120 h
# Cytochrome P450 2C8 = molecular target: T1, Cytochrome P450 2C8 (Homo sapiens, UniProt P10632); assay: Inhibition of CYP2C8 in human liver microsomes; assay type: ADME
# T1 sequence (P10632 whole entry): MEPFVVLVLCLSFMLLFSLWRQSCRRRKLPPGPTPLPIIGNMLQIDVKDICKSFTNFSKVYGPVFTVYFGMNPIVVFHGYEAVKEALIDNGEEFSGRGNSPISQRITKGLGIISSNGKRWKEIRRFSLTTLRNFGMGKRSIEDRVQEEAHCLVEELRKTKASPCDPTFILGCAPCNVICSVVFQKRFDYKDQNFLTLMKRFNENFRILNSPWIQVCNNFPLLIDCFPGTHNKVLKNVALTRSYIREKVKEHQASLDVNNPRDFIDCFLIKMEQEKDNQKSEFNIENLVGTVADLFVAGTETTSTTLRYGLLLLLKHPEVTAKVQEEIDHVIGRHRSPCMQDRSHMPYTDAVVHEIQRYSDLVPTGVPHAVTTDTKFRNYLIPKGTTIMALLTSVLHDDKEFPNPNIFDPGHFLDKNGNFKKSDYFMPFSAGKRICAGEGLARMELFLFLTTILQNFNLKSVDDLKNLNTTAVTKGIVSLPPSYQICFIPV
# [6] = Acid dissociation constant, pKa2 of the compound over pH 1.8 to 11.0 by spectrophotometric titration method; assay type: physicochemical
# Outline: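 Automated spectrophotometric titration with 0.1 M KOH in 0.1 pH-unit steps. Reading accepted as stable when drift was <0.01 pH unit after a 1.5 min incubation. 10 mm path length cuvette. Spectra fitted by computer to obtain the pKa values.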
# [7] = Oral bioavailability in Sprague-Dawley rat at 75 umol/k measured up to 1440 mins by LC/MS/MS analysis; assay type: ADME, organism-based; details: in vivo, 75 umol/kg
# Outline: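 Sprague-Dawley rats (200-250 g, half male, half female, n = 8 per route), fasted about 12 h. Dosed i.v. via tail vein at 75 μmol/kg or orally at 75-600 μmol/kg. Heparinised blood taken 0-1440 min; plasma protein-precipitated with acetonitrile and assayed by LC/MS/MS; bioavailability from oral vs i.v. exposure.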
# [8] = Lipophilicity coefficient, logP of the compound in Tris buffer at pH 7.0 (100 mM/n-octanol); assay type: physicochemical
# Outline: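 Octanol/water partition measured between n-octanol and 100 mM Tris buffer, pH 7.0.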
# [9] = Drug level in rat intestine at 150 umol/kg, po measured measured up to 6 hrs by LC-MS/MS analysis; assay type: ADME, organism-based; details: in vivo
# Outline: (§2)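 Single oral dose of 150 μmol/kg to SD rats, half male and half female, n=6 per group. Rats decapitated at 10 min, 30 min, 2 h and 6 h. Tissues dissected, saline-washed, weighed and homogenised in acetonitrile/water 1:9 (125 mg/mL). Drug level measured against plasma; mean ± SE.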
# [10] = Drug level in rat liver at 150 umol/kg, po measured measured up to 6 hrs by LC-MS/MS analysis; assay type: ADME, organism-based; details: in vivo; outline: as §2
# [11] = Toxicity in iron-overloaded rat assessed as induction of mortality at 75 to 1200 umol/kg, po; details: in vivo
# [12] = Apparent volume of distribution in Sprague-Dawley rat at 150 umol/kg, po measured up to 1440 mins by LC/MS/MS analysis; assay type: ADME, organism-based; details: in vivo, 24 h
# [13] = Apparent clearance in Sprague-Dawley rat at 150 umol/kg, po measured up to 1440 mins by LC/MS/MS analysis; assay type: ADME, organism-based; details: in vivo, read-out: CL(app) (converted)
# [14] = Drug metabolism in rat liver microsomes assessed as glucuronidation incubated for 1 hr relative to deferiprone; assay type: ADME, Microsome; outline: as §1
# Rattus norvegicus = assay: Iron scavenging activity in 59Fe-ferritin-loaded rat assessed as iron mobilization level at 150 umol/kg, po dosed 1 hr after 59Fe-ferritin injection and measured 24 hrs after 59Fe-ferritin injection by gamma counting method relative to control; assay type: functional, organism-based
# Outline: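 Male SD rats, 300 g, fasted overnight, given about 1 μC 59Fe-ferritin i.v. under isoflurane. Chelator gavaged 1 h later, then rats housed in metabolic cages; food returned 1 h after dosing. Killed 24 h after 59Fe-ferritin. Urine, faeces, liver and gut gamma-counted. 8 rats per condition.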
# [15] = Genotoxicity in Salmonella typhimurium by Ames test; assay type: toxicity; details: salmonella enterica subsp. enterica serovar typhimurium
# [16] = Binding affinity to Al3+ ion assessed as affinity constant by spectrophotometric titration method
# [17] = Binding affinity to Fe3+ ion assessed as affinity constant by spectrophotometric titration method
# Outline: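 Automated spectrophotometric titration with 0.1 M KOH in 0.1 pH steps, 3 min equilibration per step, 50 mm cuvette, iron complexes at ca. 40 µM. Titrated in competition with metal hydrolysis species up to pH 12.0. Hydrolysis constants taken from critical compilations. Iron spectra fitted over 400–700 nm.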
# [18] = Binding affinity to Ni2+ ion assessed as pM value by spectrophotometric titration method
# [19] = Toxicity in Sprague-Dawley rat assessed as induction of histopathological changes in pancreas at 25 to 116 mg/kg, po dosed daily for 4 weeks and measured after additional 4 weeks period in absence of drug; assay type: organism-based; details: in vivo, 672 h
# [20] = Toxicity in Sprague-Dawley rat assessed as induction of histopathological changes in thymus at 25 to 116 mg/kg, po dosed daily for 4 weeks and measured after additional 4 weeks period in absence of drug; assay type: organism-based; details: in vivo, 672 h
# Mus musculus [21] = assay: Toxicity in mouse assessed as reduction in total white cell counts at 200 mg/kg, po dosed once daily for 2 months as 5 days per week schedule; details: in vivo, 120 h
# Chain of Cytochrome P450 3A4 (P08684 whole entry): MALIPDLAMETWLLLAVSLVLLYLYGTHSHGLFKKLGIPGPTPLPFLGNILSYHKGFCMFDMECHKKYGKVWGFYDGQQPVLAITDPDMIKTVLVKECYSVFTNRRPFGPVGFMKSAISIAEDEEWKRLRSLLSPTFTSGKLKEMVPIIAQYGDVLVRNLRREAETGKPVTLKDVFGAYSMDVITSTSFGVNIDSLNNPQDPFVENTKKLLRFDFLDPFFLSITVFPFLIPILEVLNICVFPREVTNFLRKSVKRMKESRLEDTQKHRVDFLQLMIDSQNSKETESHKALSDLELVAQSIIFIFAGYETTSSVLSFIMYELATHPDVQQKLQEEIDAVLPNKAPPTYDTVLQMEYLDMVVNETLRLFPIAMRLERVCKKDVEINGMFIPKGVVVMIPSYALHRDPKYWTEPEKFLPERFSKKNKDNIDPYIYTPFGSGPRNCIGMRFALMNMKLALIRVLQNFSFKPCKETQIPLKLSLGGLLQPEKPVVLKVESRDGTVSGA
smiles,measurement,setting,value
Cc1c(O)c(O)cc[n+]1[C@@H](CO)Cc1ccccc1.[Cl-],IC50,Cytochrome P450 3A4,> 200 µM
same,Activity,[1],Toxic
same,Activity,[2],Non-Toxic
same,K,[3],6.15 pM
same,log K,[3],7.05
same,Drug metabolism,[4],Metabolite_Detected
same,Activity,Mus musculus [5],Non-Toxic
same,IC50,Cytochrome P450 2C8,> 200 µM
same,pKa,[6],9.9
same,bioavailability,[7],82.6%
same,logD,[8],0.62
same,Drug uptake,[9],Not Active
same,Drug uptake,[10],Not Active
same,Activity,[11],Non-Toxic
same,Vz,[12],5.29 L/kg
same,CL/F,[13],19 mL/min/kg
same,Drug metabolism,[14],Metabolite_Detected
same,Activity,Rattus norvegicus,Active
same,Activity,[15],Non-Toxic
same,K,[16],13 pM
same,log K,[16],12.2
same,K,[17],19.8 pM
same,log K,[17],14.8
same,pM,[18],6.17
same,Activity,[19],Non-Toxic
same,Activity,[20],Non-Toxic
same,Activity,Mus musculus [21],Non-Toxic
